According to ChEMBL document CHEMBL1136224, “De novo synthesis of two new cytotoxic tiazofurin analogues with modified sugar moieties” (Bioorg Med Chem Lett, 2003):

How the values were obtained:
Format in all cases: functional, cell-based
Settings in all cases: Homo sapiens
HL-60 = assay: Concentration required to inhibit HL-60 cell growth
Summary of the method: (§1)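 MTT assay after 24 h incubation with compound, top tested concentration 1000 µM. IC50 = concentration giving 50% inhibition of cell growth relative to untreated control. Human lines: myelogenous leukaemia K562, promyelocytic leukaemia HL60, colon adenocarcinoma HT29, breast adenocarcinoma MCF7, normal foetal lung MRC-5.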

HT-29 = assay: Concentration required to inhibit HT-29 cell growth; summary of the method: as §1
K562 = assay: Concentration required to inhibit K562 cell growth; summary of the method: as §1
MCF7 = assay: Concentration required to inhibit MCF-7 cell growth; summary of the method: as §1
MRC5 = assay: Concentration required to inhibit MRC-5 cell growth; summary of the method: as §1

CC(=O)N[C@H]1[C@@H](O)[C@H](c2nc(C(N)=O)cs2)O[C@@H]1CO
IC50 (HL-60): 1000 µM
IC50 (HT-29): 1 µM
IC50 (K562): 0.095 µM
IC50 (MCF7): > 1000 µM
IC50 (MRC5): 89.7 µM

NC(=O)c1csc([C@@H]2O[C@H](CO)[C@@H](F)[C@H]2O)n1
IC50 (HL-60): 10.5 µM
IC50 (HT-29): 0.91 µM
IC50 (K562): 96.6 µM
IC50 (MCF7): > 1000 µM
IC50 (MRC5): > 1000 µM

NC(=O)c1csc([C@@H]2O[C@H](CO)[C@@H](O)[C@H]2O)n1 [TIAZOFURIN]
IC50 (HL-60): 9.32 µM
IC50 (HT-29): 1.01 µM
IC50 (K562): 4.16 µM
IC50 (MCF7): 8.49 µM
IC50 (MRC5): 0.85 µM
